# From ChEMBL document CHEMBL2176990, “Synthesis and biological evaluation of 5-benzylidenepyrimidine-2,4,6(1H,3H,5H)-trione derivatives for the treatment of obesity-related nonalcoholic fatty liver disease” (J Med Chem, 2012)
# Calls of active or inactive are those of the source. The rule behind the calls is not given here.
# Tests used:
# Rattus norvegicus [1] = test: Antiobesity activity in Wistar rat high fat diet-induced NAFLD model assessed as reduction of serum HDL-cholesterol level at 150 mg/kg, po qd for 4 weeks; format: functional
# Procedure, shortened: (§1)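 Male Wistar rats (160−180 g) fed high-fat diet (50.55% calories from fat), n = 10 per group. Dosed orally at 150 mg/kg/day for 4 weeks. Body, liver and fat weights and food intake recorded. Serum lipids, AST, ALT and glucose measured on a biochemistry analyzer. Fasting insulin measured by kit; adiponectin and leptin by ELISA. Mean ± SD; percent change vs HFD group.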
# Rattus norvegicus [2] = test: Antiobesity activity in Wistar rat high fat diet-induced NAFLD model assessed as reduction of serum LDL-cholesterol level at 150 mg/kg, po qd for 4 weeks; format: functional; procedure, shortened: as §1
# Rattus norvegicus [3] = test: Antiobesity activity in Wistar rat high fat diet-induced NAFLD model assessed as reduction of serum total cholesterol level at 150 mg/kg, po qd for 4 weeks; format: functional; procedure, shortened: as §1
# Rattus norvegicus [4] = test: Antiobesity activity in Wistar rat high fat diet-induced NAFLD model assessed as reduction of serum AST level at 150 mg/kg, po qd for 4 weeks; format: functional; procedure, shortened: as §1
# Rattus norvegicus [5] = test: Antiobesity activity in Wistar rat high fat diet-induced NAFLD model assessed as reduction of serum ALT level at 150 mg/kg, po qd for 4 weeks; format: functional; procedure, shortened: as §1
# Rattus norvegicus [6] = test: Antiobesity activity in Wistar rat high fat diet-induced NAFLD model assessed as reduction of serum triglycerides level at 150 mg/kg, po qd for 4 weeks; format: functional; procedure, shortened: as §1
# Rattus norvegicus [7] = test: Antiobesity activity in Wistar rat high fat diet-induced NAFLD model assessed as reduction of serum insulin level at 150 mg/kg, po qd for 4 weeks; format: functional; parameters: scale not given: the % may be the effect or the level left; procedure, shortened: as §1
# Rattus norvegicus [8] = test: Antiobesity activity in Wistar rat high fat diet-induced NAFLD model assessed as reduction of fasting blood glucose level at 150 mg/kg, po qd for 4 weeks; format: functional; parameters: scale not given: the % may be the effect or the level left; procedure, shortened: as §1
# Rattus norvegicus [9] = test: Antiobesity activity in Wistar rat high fat diet-induced NAFLD model assessed as reduction of fat mass at 150 mg/kg, po qd for 4 weeks; format: functional; parameters: scale not given: the % may be the effect or the level left; procedure, shortened: as §1
# Rattus norvegicus [10] = test: Antiobesity activity in Wistar rat high fat diet-induced NAFLD model assessed as reduction of liver weight at 150 mg/kg, po qd for 4 weeks; format: functional; parameters: scale not given: the % may be the effect or the level left; procedure, shortened: as §1
# Rattus norvegicus [11] = test: Antiobesity activity in Wistar rat high fat diet-induced NAFLD model assessed as reduction of body weight at 150 mg/kg, po qd for 4 weeks; format: functional; parameters: scale not given: the % may be the effect or the level left; procedure, shortened: as §1
# 3T3-L1 [12] = test: Down-regulation of […] expression in mouse 3T3L1 cells at 1 mM after 24 hrs by ELISA; format: functional
# Procedure, shortened: (§2)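 3T3-L1 preadipocytes grown to 2 days post-confluence. Differentiated with 0.5 mM IBMX, 0.25 μM dexamethasone and 1 μg/mL insulin for 2 days, then insulin alone for 2 days, then 10% FBS DMEM. On day 12, treated 24 h; secreted adiponectin and leptin measured by ELISA. Three independent experiments.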
# 3T3-L1 [13] = test: Up-regulation of adiponectin expression in mouse 3T3L1 cells at 1 mM after 24 hrs by ELISA; format: functional; procedure, shortened: as §2
# HepG2 [14] = test: Reduction of glucose consumption in insulin-resistant human HepG2 cells at 1 mM after 24 hrs by glucose oxidase method in presence of 0.1 uM of insulin; format: functional, cell-based
# Procedure, shortened: (§3)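 HepG2 cells in DMEM (22.2 mM glucose) with 10% FBS, exposed to 0.1 μM insulin from plating for 2 days. At confluence, given fresh 22.2 mM glucose DMEM with test agents for 24 h. Medium glucose measured by glucose oxidase. Consumption = blank minus remaining glucose, normalized to MTT. Three independent experiments.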
# HepG2 [15] = test: Reduction of glucose consumption in insulin-resistant human HepG2 cells at 1 mM after 24 hrs by glucose oxidase method in presence of 22.2 mM of glucose; format: functional, cell-based; procedure, shortened: as §3
# Mus musculus [16] = test: Antiobesity activity in C57BL/6J mouse high fat diet-induced NAFLD model assessed as reduction of postprandial glucose level at 150 mg/kg, po qd for 6 weeks by intravenous glucose tolerance test; format: functional, organism-based; parameters: dose 150 mg/kg
# Procedure, shortened: (§4)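 DIO C57BL/6J mice (HFD 60.0% fat) dosed orally for 6 weeks, n = 5, fasted overnight. Glucose load given either orally at 3.0 g/kg (OGTT) or intravenously at 0.5 g/kg (IGTT). Tail-vein blood sampled at 0, 15, 30, 60, 90, 120 and 180 min.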
# Mus musculus [17] = test: Antiobesity activity in C57BL/6J mouse high fat diet-induced NAFLD model assessed as reduction of postprandial glucose level at 150 mg/kg, po qd for 6 weeks by oral glucose tolerance test; format: functional, organism-based; parameters: dose 150 mg/kg; procedure, shortened: as §4
# Mus musculus [18] = test: Antiobesity activity in C57BL/6J mouse high fat diet-induced NAFLD model assessed as reduction of serum free fatty acid level at 150 mg/kg, po qd for 7 weeks; format: functional; parameters: scale not given: the % may be the effect or the level left
# Procedure, shortened: (§5)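 Male C57BL/6J mice, 3 weeks old, fed high-fat diet (60.0% calories from fat) ad libitum for 8 weeks, then randomized into groups of 10. Body weight and food intake recorded daily. Serum markers measured after sacrifice; fasting glucose included. Percent change = (V_HFD − V_treatment)/V_HFD × 100.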
# Mus musculus [19] = test: Antiobesity activity in C57BL/6J mouse high fat diet-induced NAFLD model assessed as reduction of serum HDL-cholesterol level at 150 mg/kg, po qd for 7 weeks; format: functional; parameters: scale not given: the % may be the effect or the level left; procedure, shortened: as §5
# Mus musculus [20] = test: Antiobesity activity in C57BL/6J mouse high fat diet-induced NAFLD model assessed as reduction of serum LDL-cholesterol level at 150 mg/kg, po qd for 7 weeks; format: functional; parameters: scale not given: the % may be the effect or the level left; procedure, shortened: as §5
# Mus musculus [21] = test: Antiobesity activity in C57BL/6J mouse high fat diet-induced NAFLD model assessed as reduction of serum triglycerides level at 150 mg/kg, po qd for 7 weeks; format: functional; parameters: scale not given: the % may be the effect or the level left; procedure, shortened: as §5
# Mus musculus [22] = test: Antiobesity activity in C57BL/6J mouse high fat diet-induced NAFLD model assessed as reduction of serum ALT level at 150 mg/kg, po qd for 7 weeks; format: functional; parameters: scale not given: the % may be the effect or the level left; procedure, shortened: as §5
# Mus musculus [23] = test: Antiobesity activity in C57BL/6J mouse high fat diet-induced NAFLD model assessed as reduction of fasting blood glucose level at 150 mg/kg, po qd for 7 weeks; format: functional; parameters: scale not given: the % may be the effect or the level left; procedure, shortened: as §5
# Mus musculus [24] = test: Antiobesity activity in C57BL/6J mouse high fat diet-induced NAFLD model assessed as reduction of fat mass in epididymal and abdominal at 150 mg/kg, po qd for 7 weeks; format: functional, organism-based; parameters: dose 150 mg/kg; procedure, shortened: as §5
# Mus musculus [25] = test: Antiobesity activity in C57BL/6J mouse high fat diet-induced NAFLD model assessed as reduction of body weight at 150 mg/kg, po qd for 7 weeks; format: functional; parameters: scale not given: the % may be the effect or the level left; procedure, shortened: as §5
# Rattus norvegicus [26] = test: Antiobesity activity in Wistar rat high fat diet-induced NAFLD model assessed as reduction of liver total cholesterol level at 150 mg/kg, po qd for 4 weeks; format: functional; parameters: scale not given: the % may be the effect or the level left
# Procedure, shortened: (§6)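 Male Wistar rats on high-fat diet (50.55% fat), dosed orally at 150 mg/kg/day for 4 weeks, n = 10. Liver homogenized in 50 mM Tris-HCl pH 7.4 with 150 mM NaCl, 1 mM PMSF and 1 mM EDTA, then triglycerides and total cholesterol assayed. Liver sections stained with H&E to assess lipid droplets.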
# Rattus norvegicus [27] = test: Antiobesity activity in Wistar rat high fat diet-induced NAFLD model assessed as reduction of liver triglycerides level at 150 mg/kg, po qd for 4 weeks; format: functional; parameters: scale not given: the % may be the effect or the level left; procedure, shortened: as §6
# Rattus norvegicus [28] = test: Antiobesity activity in Wistar rat high fat diet-induced NAFLD model assessed as reduction of leptin level at 150 mg/kg, po qd for 4 weeks; format: functional; procedure, shortened: as §1
# Rattus norvegicus [29] = test: Antiobesity activity in Wistar rat high fat diet-induced NAFLD model assessed as increase of adiponectin level at 150 mg/kg, po qd for 4 weeks; format: functional; procedure, shortened: as §1
structure (smiles),measurement,setting,value
CN(C)C(=N)NC(=N)N [METFORMIN],Activity,Rattus norvegicus [1],0.28 mmol/L
same,Activity,Rattus norvegicus [2],0.15 mmol/L
same,Activity,Rattus norvegicus [3],1.99 mmol/L
same,Activity,Rattus norvegicus [4],89 U/L
same,Activity,Rattus norvegicus [5],39 U/L
same,Activity,Rattus norvegicus [6],1.6 mmol/L
same,Activity,Rattus norvegicus [7],12.8%
same,Activity,Rattus norvegicus [8],19.7%
same,Activity,Rattus norvegicus [9],18.1%
same,Activity,Rattus norvegicus [10],2.2%
same,Activity,Rattus norvegicus [11],5.2%
same,Activity,3T3-L1 [12],360.8 pg/mL
same,Activity,3T3-L1 [13],125.8 pg/mL
same,Activity,HepG2 [14],Active
same,Activity,HepG2 [15],Active
same,Activity,Mus musculus [16],Active
same,Activity,Mus musculus [17],Active
same,Activity,Mus musculus [18],3.7%
same,Activity,Mus musculus [19],46.7%
same,Activity,Mus musculus [20],44.4%
same,Activity,Mus musculus [21],29.3%
same,Activity,Mus musculus [22],66%
same,Activity,Mus musculus [23],10.3%
same,Activity,Mus musculus [24],Active
same,Activity,Mus musculus [25],9.62%
same,Activity,Rattus norvegicus [26],50%
same,Activity,Rattus norvegicus [27],48.8%
same,Activity,Rattus norvegicus [28],13.6 ng/mL
same,Activity,Rattus norvegicus [29],198.3 µg/mL
